Experimental data: ChEMBL document CHEMBL1250490, “Synthesis, characterization, antiamoebic activity and cytotoxicity of novel series of pyrazoline derivatives bearing quinoline tail” (Eur J Med Chem, 2010)

Test system: MCF7
Assay: Cytotoxicity against human MCF7 cells after 48 hrs by MTT assay
Format: cell-based
Conditions: MCF7, 48 h
Summary of the method: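 MCF-7 cells were kept as monolayers in DMEM with 10% fetal calf serum and penicillin. They were plated at 1.2×10⁴ cells/well and grown 48 h before dosing. Compounds were dissolved as 20% DMSO stocks and diluted in complete medium. After 48 h exposure, MTT was added for 4 h at 37 °C and dissolved in DMSO. Absorbance was read at 570 nm (reference 655 nm); viability is relative to untreated cells. Triplicate, repeated thrice.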

## Cc1ncc([N+](=O)[O-])n1CCO [METRONIDAZOLE]
  IC50: > 100 µM
